Entries after “also recorded” stand apart in the source; their conditions may differ. Where no end group is shown, it is not given here.

One data set relates to MAS. Put plainly: Filamin A phosphorylation in HEK-MAS cells. The format is cell-based, human. In a few lines:
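HEK293 cells with doxycycline-inducible (100 ng/mL) myc-tagged MAS were induced 24 h with or without MAS inverse agonist (10 μM), then serum-starved 2 h with inverse agonist or H-89 (10 μM each). They were then treated 1 h with MAS agonist (10 μM) plus H-89; uninduced cells served as controls. Lysates were Western-blotted for pS2152-FLNa, FLNa and GAPDH, and pFLNa/FLNa was given as fold over uninduced. Mean ± SEM, N = 3, unpaired t test.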

Data set [1] concerns the target Filamin A Ig21 (Homo sapiens) (UniProt P21333). The following applies: cited from earlier work.
The next data set relates to AT1R. The data set is described as follows: Filamin A phosphorylation in HEK-AT1R cells. The format is cell-based, rat. The following applies: serum starved 2 h, AngII 1 μM for 1 h, mean of N = 2. The procedure, abridged:
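HEK293 cells stably expressing HA-tagged rat AT1R were grown to 80–90% confluency and serum-starved 2 h. They were pretreated 30 min with vehicle or candesartan (10 μM), then given vehicle or AngII (1 μM) for 1 h. About 25 μg of M-PER lysate (protease and phosphatase inhibitors) was run on 4–12% SDS-PAGE. Blots were probed for pS2152-FLNa, FLNa and GAPDH by near-IR fluorescence. pFLNa/FLNa was expressed as fold over untreated; mean ± SEM, N = 2, unpaired t test.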

For another data set, the system named is FLNa Ig19. Put plainly: 15N HSQC NMR binding to FLNa Ig19. The settings on record: 15N-labeled Ig19, Bruker Avance 600 MHz, 30 °C; 2-fold excess of peptide. Also on record: species or system human.
In data set [2] the target is T1, FLNa Ig21 (Homo sapiens, UniProt P21333).
T1 sequence (P21333 2236-2329 limits assumed): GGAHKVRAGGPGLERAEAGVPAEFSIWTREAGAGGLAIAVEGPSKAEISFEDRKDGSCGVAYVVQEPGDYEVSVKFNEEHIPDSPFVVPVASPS
Put plainly: 15N HSQC NMR binding to FLNa Ig21. The following applies: 15N-labeled Ig21, Bruker Avance 600 MHz, 30 °C; D3R peptide at 2-fold excess.

Data set [3] deals with T1, FLNa Ig21. Put plainly: Isothermal titration calorimetry. The format is binding. The settings on record: FLNa Ig21, 25 mM sodium phosphate (pH 6.4), 30 °C.
In another data set the test system is FLNa. The following applies: cited from earlier work.
The nature of data set [4]: Peptide solubility in ITC buffer. The format is physicochemical. The following applies: 25 mM sodium phosphate (pH 6.4), 5 mM NaCl, 1 mM DTT.
Another data set deals with Filamin A (Homo sapiens) (UniProt P21333). The following applies: cited from earlier work.
In data set [5] the target is Human Filamin A immunoglobulin domain Ig21 (human). Put plainly: ITC. (In general: Isothermal titration calorimetry measures the heat released or taken up as one component is titrated into another.)

Chain of Filamin A (Homo sapiens) (P21333 2-2647): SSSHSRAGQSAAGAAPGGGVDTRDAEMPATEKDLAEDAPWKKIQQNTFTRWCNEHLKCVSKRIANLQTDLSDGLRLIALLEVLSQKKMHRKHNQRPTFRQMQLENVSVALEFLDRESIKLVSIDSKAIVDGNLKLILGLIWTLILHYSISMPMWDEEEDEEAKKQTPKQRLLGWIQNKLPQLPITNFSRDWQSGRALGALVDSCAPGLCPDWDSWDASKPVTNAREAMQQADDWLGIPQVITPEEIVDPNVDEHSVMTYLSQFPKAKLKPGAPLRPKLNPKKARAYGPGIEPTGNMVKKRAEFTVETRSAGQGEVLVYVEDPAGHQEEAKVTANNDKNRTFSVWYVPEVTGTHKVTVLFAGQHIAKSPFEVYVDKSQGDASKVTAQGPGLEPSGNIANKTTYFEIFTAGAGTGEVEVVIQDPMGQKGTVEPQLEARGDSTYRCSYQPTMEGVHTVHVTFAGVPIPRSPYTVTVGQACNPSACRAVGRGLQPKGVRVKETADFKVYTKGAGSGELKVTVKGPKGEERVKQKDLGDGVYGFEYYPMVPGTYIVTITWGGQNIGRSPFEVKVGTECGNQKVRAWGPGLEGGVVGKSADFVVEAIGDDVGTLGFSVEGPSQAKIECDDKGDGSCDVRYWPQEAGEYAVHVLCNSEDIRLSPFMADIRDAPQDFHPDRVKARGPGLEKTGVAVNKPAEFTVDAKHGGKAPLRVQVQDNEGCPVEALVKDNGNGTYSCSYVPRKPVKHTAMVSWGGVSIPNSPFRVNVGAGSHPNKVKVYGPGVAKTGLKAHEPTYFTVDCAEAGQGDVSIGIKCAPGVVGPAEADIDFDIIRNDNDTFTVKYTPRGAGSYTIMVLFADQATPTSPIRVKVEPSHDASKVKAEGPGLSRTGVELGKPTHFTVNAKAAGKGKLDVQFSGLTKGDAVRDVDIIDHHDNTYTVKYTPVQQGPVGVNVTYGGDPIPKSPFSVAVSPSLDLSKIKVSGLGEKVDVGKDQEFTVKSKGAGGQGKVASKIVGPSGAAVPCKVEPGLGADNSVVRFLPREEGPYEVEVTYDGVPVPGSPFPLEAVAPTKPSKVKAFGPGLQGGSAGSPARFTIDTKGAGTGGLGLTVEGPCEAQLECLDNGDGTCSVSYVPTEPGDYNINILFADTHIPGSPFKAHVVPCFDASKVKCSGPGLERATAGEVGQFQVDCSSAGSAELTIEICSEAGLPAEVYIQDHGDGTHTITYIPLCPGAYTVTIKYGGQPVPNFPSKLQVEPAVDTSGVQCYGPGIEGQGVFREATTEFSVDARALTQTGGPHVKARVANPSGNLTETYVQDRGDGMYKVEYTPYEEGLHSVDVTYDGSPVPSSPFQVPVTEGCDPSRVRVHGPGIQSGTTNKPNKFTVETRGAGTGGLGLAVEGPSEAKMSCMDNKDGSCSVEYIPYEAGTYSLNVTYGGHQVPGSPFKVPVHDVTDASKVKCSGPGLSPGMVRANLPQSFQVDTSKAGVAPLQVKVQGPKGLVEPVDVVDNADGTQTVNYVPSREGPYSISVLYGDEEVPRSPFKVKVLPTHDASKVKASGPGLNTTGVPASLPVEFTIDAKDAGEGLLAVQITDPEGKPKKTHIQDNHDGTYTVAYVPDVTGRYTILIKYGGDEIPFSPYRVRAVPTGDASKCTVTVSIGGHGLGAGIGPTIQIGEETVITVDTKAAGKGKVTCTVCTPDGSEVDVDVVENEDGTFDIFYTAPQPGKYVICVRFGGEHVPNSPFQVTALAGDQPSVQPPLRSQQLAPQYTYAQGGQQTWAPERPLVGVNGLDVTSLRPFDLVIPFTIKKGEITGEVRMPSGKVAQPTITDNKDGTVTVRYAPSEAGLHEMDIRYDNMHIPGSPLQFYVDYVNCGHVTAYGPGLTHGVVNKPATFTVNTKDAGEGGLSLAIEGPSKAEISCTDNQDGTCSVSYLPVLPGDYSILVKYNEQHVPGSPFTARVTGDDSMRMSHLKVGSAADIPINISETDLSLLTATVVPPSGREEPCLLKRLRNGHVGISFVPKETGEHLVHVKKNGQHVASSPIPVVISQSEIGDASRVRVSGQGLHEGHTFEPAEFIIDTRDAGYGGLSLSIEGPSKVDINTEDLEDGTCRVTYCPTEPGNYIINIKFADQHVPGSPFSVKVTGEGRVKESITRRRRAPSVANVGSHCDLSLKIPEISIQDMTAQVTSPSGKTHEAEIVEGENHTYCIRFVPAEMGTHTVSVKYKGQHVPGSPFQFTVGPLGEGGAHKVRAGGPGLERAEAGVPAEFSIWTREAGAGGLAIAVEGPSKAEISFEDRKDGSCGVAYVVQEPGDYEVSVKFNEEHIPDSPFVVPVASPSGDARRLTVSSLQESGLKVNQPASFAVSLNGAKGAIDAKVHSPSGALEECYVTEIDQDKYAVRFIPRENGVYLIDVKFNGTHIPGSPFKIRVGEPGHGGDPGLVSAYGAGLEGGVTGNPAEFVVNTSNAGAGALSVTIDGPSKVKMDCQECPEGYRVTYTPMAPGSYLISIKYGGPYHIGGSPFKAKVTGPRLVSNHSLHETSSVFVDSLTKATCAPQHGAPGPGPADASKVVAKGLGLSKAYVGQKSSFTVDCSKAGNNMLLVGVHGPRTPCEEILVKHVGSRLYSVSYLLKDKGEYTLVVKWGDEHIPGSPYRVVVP

For `C=CCCN1CCC2(CC1)CN(C(=O)c1c(F)cccc1F)c1ccc(Cl)cc12` [AR-inverse agonist], the “FLNa phosphorylation induced by constitutive activity of MAS” value with MAS (10 μM AR-inverse agonist during induction (24 h) and serum starvation (2 h), N = 3) was “abolished constitutive FLNa phosphorylation”.

As a reminder, the Kd is the constant that tells how readily two partners part at equilibrium. Take “β7 integrin C-terminal peptide Ct (from UniProt P26010)”: the Kd in data set [1] was 40000 nM.

As to “angiotensin II (DRVYIHPF; Angiotensin-2; UniProt P01019 25-32, looked up) [AngII]”, the “filamin phosphorylation, increase (pFLNa/FLNa)” value in the data set on AT1R amounted to 5 fold.

Take VRKLSNGRLSTSLKLGPLQPRGV [D3R]: in the data set with FLNa Ig19, the “HSQC spectral changes / binding to FLNa Ig19” value was “binds FLNa Ig19 and Ig21”. Further, the “HSQC spectral changes / binding to FLNa Ig21” value at FLNa Ig21 [2] was “binds FLNa Ig19 and Ig21”. On FLNa Ig21 [3], the “affinity for Ig21 by ITC (in words)” value is given as “could not be assessed accurately by ITC because of its lower affinity; also recorded: binds with a lower affinity”.

For lysophosphatidic acid, the “level of FLNa phosphorylation” value with FLNa is on record as “increase the level of FLNa phosphorylation”.

For the molecule KGHTFRSSLSVRLLKFSR [α1D-AR], the “solubility of peptide (in words)” value in [4] is listed as “limited”.

For the molecule GPIbα (from UniProt P07359), the Kd with Filamin A (Homo sapiens) was 100 nM.

`O=S(=O)(NCCNC/C=C/c1ccc(Br)cc1)c1cccc2cnccc12` [H-89]: in the data set on MAS (H-89 10 μM, Discussion statement), the “inhibition of the increase in pFLNa in MAS-expressing cells” value came to 60%.

B1: AT1R filamin binding motif (FBM) peptide (peptide)
peptide: LGKKFKRYFLQLLKYIPPKA
In the case of B1, the Kd in data set [5] came out at 800 nM.

B2: α1D-adrenoreceptor (α1D-AR) filamin binding motif (FBM) peptide (peptide)
peptide: KGHTFRSSLSVRLLKFSR
In [5], B2 showed a Kd of 800 nM.

B3: MAS filamin binding motif (FBM) peptide (peptide)
peptide: KKKRFKESLKVVLTRAFK
Regarding B3, the Kd in data set [5] was 300 nM.
